Reference: ChEMBL document CHEMBL1128432, “Structure-activity relationships for inhibition of type 1 and 2 human 5 alpha-reductase and human adrenal 3 beta-hydroxy-delta 5-steroid dehydrogenase/3-keto-delta 5-steroid isomerase by 6-azaandrost-4-en-3-ones: optimization of the C17 substituent” (J Med Chem, 1995)

How the values were obtained:
[1] = Inhibition of recombinant human adrenal 3-beta-hydroxy-delta-5-steroid dehydrogenase
[2] = target: T1, 3-oxo-5-alpha-steroid 4-dehydrogenase 2 (Homo sapiens, UniProt P31213); assay: Inhibitory activity measured on human steroid 5-alpha-reductase type 2
T1 sequence (P31213 whole entry): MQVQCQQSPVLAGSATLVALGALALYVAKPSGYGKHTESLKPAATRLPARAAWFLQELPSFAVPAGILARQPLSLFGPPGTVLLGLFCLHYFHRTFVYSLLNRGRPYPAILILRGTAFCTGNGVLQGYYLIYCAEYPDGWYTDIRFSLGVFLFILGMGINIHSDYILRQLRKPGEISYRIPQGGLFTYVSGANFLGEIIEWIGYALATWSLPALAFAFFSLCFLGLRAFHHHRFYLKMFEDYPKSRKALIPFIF

[3] = target: T2, 3-oxo-5-alpha-steroid 4-dehydrogenase 1 (Homo sapiens, UniProt P18405); assay: Inhibition of recombinant steroid 5-alpha-reductase type I
T2 sequence (P18405 whole entry): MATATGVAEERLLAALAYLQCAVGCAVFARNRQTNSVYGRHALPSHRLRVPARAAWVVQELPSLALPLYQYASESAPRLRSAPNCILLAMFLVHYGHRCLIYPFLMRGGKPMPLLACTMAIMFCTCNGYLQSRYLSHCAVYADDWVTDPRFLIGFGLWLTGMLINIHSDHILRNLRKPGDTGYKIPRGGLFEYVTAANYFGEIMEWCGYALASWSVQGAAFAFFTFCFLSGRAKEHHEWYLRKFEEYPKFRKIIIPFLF

[4] = Bioavailability in dog (Beagle) at t1/2 (dose 5 mg/kg i.v.); type: ADME, organism-based, Canis lupus familiaris; settings: in vivo, iv
In short: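 Male beagles dosed intravenously (5 mg/kg for these lines), 2–5 animals. Blood half-life measured in hours after iv dosing; % bioavailability reported alongside.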

Rattus norvegicus = assay: % reduction in prostate weight when compared with T-treated controls was measured in castrated rat at 10 mg/kg/day po administration; type: functional, Prostate gland
In short: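 Castrated male rats, 8 per group, given 10 mg/kg/day orally alongside testosterone. The readout is ventral prostate weight reduction versus testosterone-treated controls, expressed relative to finasteride run as an internal standard in each experiment.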

[5] = target: T3, 3-oxo-5-alpha-steroid 4-dehydrogenase 1 (Rattus norvegicus, UniProt P24008); assay: (§1) Inhibition of recombinant Steroid 5-alpha-reductase type I was evaluated as binding affinity of the compound
T3 sequence (P24008 whole entry): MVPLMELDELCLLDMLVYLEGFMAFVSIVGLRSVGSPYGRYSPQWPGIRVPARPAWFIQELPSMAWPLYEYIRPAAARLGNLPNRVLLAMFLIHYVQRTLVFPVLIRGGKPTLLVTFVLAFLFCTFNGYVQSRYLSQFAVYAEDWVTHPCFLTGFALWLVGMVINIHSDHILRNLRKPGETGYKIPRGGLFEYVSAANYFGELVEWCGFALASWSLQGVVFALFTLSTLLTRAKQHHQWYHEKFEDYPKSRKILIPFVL

[6] = target: T4, 3-oxo-5-alpha-steroid 4-dehydrogenase 2 (Rattus norvegicus, UniProt P31214); assay: Inhibitory activity was measured on rat Steroid 5-alpha-reductase type 2
T4 sequence (P31214 whole entry): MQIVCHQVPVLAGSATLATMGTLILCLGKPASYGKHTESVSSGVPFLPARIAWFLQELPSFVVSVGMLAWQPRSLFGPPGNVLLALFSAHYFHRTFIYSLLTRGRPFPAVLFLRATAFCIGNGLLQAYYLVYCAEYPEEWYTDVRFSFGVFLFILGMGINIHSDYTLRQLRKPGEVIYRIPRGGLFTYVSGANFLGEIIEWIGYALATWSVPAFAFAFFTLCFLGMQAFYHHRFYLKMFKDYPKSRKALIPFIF
In short: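 Recombinant rat type 2 5α-reductase, assayed by the same procedure as the human type 2 assay, with changes specific to the rat enzymes.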

[7] = Inhibition of […] rat adrenal 3-beta-hydroxy-delta-5-steroid dehydrogenase
In short: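 Rat adrenal microsomes from homogenization and differential centrifugation. Started with 8 nM [3H]DHEA, stopped at 15 min with ethanol, and androstenedione measured by radio-HPLC. Kiapp from nonlinear regression, converted to Ki with Km 21 nM.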

[8] = Plasma half life in beagles after iv administration.; settings: beagle, dog
[9] = target: T3, 3-oxo-5-alpha-steroid 4-dehydrogenase 1; assay: Inhibition of recombinant Steroid 5-alpha-reductase type I was evaluated as binding affinity (in vitro)
[10] = target: T2, 3-oxo-5-alpha-steroid 4-dehydrogenase 1; assay: as §1
[11] = 4 mg/kg, in the assay text read “dose 4 mg/kg i.v.” for “dose 5 mg/kg i.v.”

CC(C)(C)c1cc(NC(=O)[C@H]2CCC3C4CNC5=CC(=O)CC[C@]5(C)C4CC[C@@]32C)cc(C(C)(C)C)c1 (stereo partly specified)
Ki [1]: 7.8 nM
IC50 [2]: < 0.1 nM
Ki [3]: 8 nM

CC(C)(C)c1ccc(C(F)(F)F)cc1NC(=O)[C@H]1CCC2C3CNC4=CC(=O)CC[C@]4(C)C3CC[C@@]21C (stereo partly specified)
Ki [1]: 1600 nM
bioavailability [4, 11]: 67%
Reduction in prostate weight (Rattus norvegicus): 100%
Ki [5]: 0.1 nM
IC50 [2]: < 0.1 nM
Ki [6]: 0.17 nM
Ki [3]: 8.8 nM
Ki [7]: 140 nM
half-life [8]: 8.8 h

C[C@]12CCC(=O)C=C1NCC1C2CC[C@@]2(C)C1CC[C@@H]2C(=O)Nc1ccccc1 (stereo partly specified)
Ki [1]: 10 nM
Ki [3]: 240 nM

CC(C)(C)c1ccc(-c2ccc(C(F)(F)F)cc2NC(=O)[C@H]2CCC3C4CNC5=CC(=O)CC[C@]5(C)C4CC[C@@]32C)cc1 (stereo partly specified)
Ki [1]: 19 nM
IC50 [2]: 0.5 nM
Ki [3]: 1100 nM

CC(C)(C)c1ccc(C2(NC(=O)[C@H]3CCC4C5CNC6=CC(=O)CC[C@]6(C)C5CC[C@@]43C)CCCC2)cc1 (stereo partly specified)
Ki [1]: 1500 nM
IC50 [2]: < 0.1 nM
Ki [3]: 3 nM

CC(C)(C)c1ccc(Br)cc1NC(=O)[C@H]1CCC2C3CNC4=CC(=O)CC[C@]4(C)C3CC[C@@]21C (stereo partly specified)
Ki [1]: 820 nM
IC50 [2]: < 0.1 nM
Ki [3]: 4.2 nM

C[C@]12CCC(=O)C=C1NCC1C2CC[C@@]2(C)C1CC[C@@H]2C(=O)NC1(c2ccc(Cl)cc2)CCCC1 (stereo partly specified)
Ki [1]: 1600 nM
bioavailability ([4]; 5 mg/kg): 79%
Reduction in prostate weight (Rattus norvegicus): 130%
IC50 [2]: < 0.1 nM
Ki [6]: 0.12 nM
Ki [3]: 6.8 nM
Ki [9]: 0.07 nM
Ki [7]: 97 nM
half-life [8]: 12 h

CC(C)(C)c1cc(Br)ccc1NC(=O)[C@H]1CCC2C3CNC4=CC(=O)CC[C@]4(C)C3CC[C@@]21C (stereo partly specified)
Ki [1]: 390 nM
IC50 [2]: < 0.1 nM
Ki [3]: 5.3 nM

C[C@]12CCC(=O)C=C1NCC1C2CC[C@@]2(C)C1CC[C@@H]2C(=O)Nc1cc(C(F)(F)F)ccc1C(F)(F)F (stereo partly specified)
Ki [1]: 300 nM
bioavailability [4, 11]: 100%
Reduction in prostate weight (Rattus norvegicus): 130%
Ki [5]: 0.27 nM
IC50 [2]: < 0.1 nM
Ki [6]: 1.1 nM
Ki [3]: 4 nM
Ki [7]: 50 nM
half-life [8]: 31 h

CC(C)(C)c1ccc(-c2ccc(Cl)cc2)cc1NC(=O)[C@H]1CCC2C3CNC4=CC(=O)CC[C@]4(C)C3CC[C@@]21C (stereo partly specified)
Ki [1]: 1200 nM
IC50 [2]: < 0.1 nM
Ki [3]: 3.4 nM

C[C@]12C=CC(=O)NC1CCC1C2CC[C@@]2(C)C1CC[C@@H]2C(=O)NC1(c2ccc(Cl)cc2)CCCC1 (stereo partly specified)
Ki [1]: 9000 nM
IC50 [10]: 0.9 nM
IC50 [2]: < 0.1 nM

CC1=C2NCC3C(CC[C@@]4(C)C3CC[C@@H]4C(=O)Nc3cc(C(F)(F)F)ccc3C(C)(C)C)[C@@]2(C)CCC1=O (stereo partly specified)
Ki [1]: 200 nM
IC50 [2]: < 0.1 nM
Ki [3]: 0.5 nM

CC1=C2NCC3C(CC[C@@]4(C)C3CC[C@@H]4C(=O)Nc3cc(C(F)(F)F)ccc3C(F)(F)F)[C@@]2(C)CCC1=O (stereo partly specified)
Ki [1]: 19 nM
IC50 [2]: < 0.1 nM
Ki [3]: 0.2 nM

C[C@]12CCC(C(=O)O)=CC1=CCC1C2CC[C@@]2(C)C1CC[C@@H]2C(=O)NC1(c2ccc(Cl)cc2)CCCC1 (stereo partly specified)
Ki [1]: 280 nM
IC50 [10]: 60 nM
IC50 [2]: < 0.1 nM

CC(C)(C)c1ccc(Cl)cc1NC(=O)[C@H]1CCC2C3CNC4=CC(=O)CC[C@]4(C)C3CC[C@@]21C (stereo partly specified)
Ki [1]: 760 nM
IC50 [2]: < 0.1 nM
Ki [3]: 7.5 nM

CC(C)(C)c1ccc(-c2ccccc2)cc1NC(=O)[C@H]1CCC2C3CNC4=CC(=O)CC[C@]4(C)C3CC[C@@]21C (stereo partly specified)
Ki [1]: 830 nM
IC50 [2]: < 0.1 nM
Ki [3]: 4.6 nM

CC(C)(C)c1ccc(-c2ccc(C(C)(C)C)c(NC(=O)[C@H]3CCC4C5CNC6=CC(=O)CC[C@]6(C)C5CC[C@@]43C)c2)cc1 (stereo partly specified)
Ki [1]: 8900 nM
IC50 [2]: < 0.1 nM
Ki [3]: 1.3 nM

CC(C)(C)c1ccc(C2(NC(=O)[C@H]3CCC4C5CNC6=CC(=O)CC[C@]6(C)C5CC[C@@]43C)CCCCC2)cc1 (stereo partly specified)
Ki [1]: 2200 nM
IC50 [2]: < 0.1 nM
Ki [3]: 1.5 nM

CC(C)(C)c1ccc(C2(NC(=O)[C@H]3CCC4C5CNC6=CC(=O)CC[C@]6(C)C5CC[C@@]43C)CCCCCC2)cc1 (stereo partly specified)
Ki [1]: 1500 nM
IC50 [2]: < 0.1 nM
Ki [3]: 3.6 nM

CC(C)(C)c1ccccc1NC(=O)[C@H]1CCC2C3CNC4=CC(=O)CC[C@]4(C)C3CC[C@@]21C (stereo partly specified)
Ki [1]: 85 nM
IC50 [2]: 0.2 nM
Ki [3]: 27 nM

C[C@]12CCC(=O)C=C1NCC1C2CC[C@@]2(C)C1CC[C@@H]2C(=O)Nc1cc(C(F)(F)F)cc(C(F)(F)F)c1 (stereo partly specified)
Ki [1]: 58 nM
IC50 [2]: 0.2 nM
Ki [3]: 26 nM

CC(C)(C)c1ccc(C(C)(C)C)c(NC(=O)[C@H]2CCC3C4CNC5=CC(=O)CC[C@]5(C)C4CC[C@@]32C)c1 (stereo partly specified)
Ki [1]: 500 nM
IC50 [2]: < 0.1 nM
Ki [3]: 5 nM

C[C@]12CCC(=O)C=C1NCC1C2CC[C@@]2(C)C1CC[C@@H]2C(=O)NC1(c2ccc(Cl)cc2Cl)CC1 (stereo partly specified)
Ki [1]: 130 nM
IC50 [2]: < 0.1 nM
Ki [3]: 6.7 nM

C[C@]12CCC(=O)C=C1NCC1C2CC[C@@]2(C)C1CC[C@@H]2C(=O)NC1(c2ccc(Cl)cc2)CCCCC1 (stereo partly specified)
Ki [1]: 1800 nM
IC50 [2]: < 0.1 nM
Ki [3]: 3.1 nM

C[C@]12CC[C@H]3[C@@H](CNC4=C(Cl)C(=O)CC[C@@]43C)[C@@H]1CC[C@@H]2C(=O)Nc1c(C(F)(F)F)cccc1C(F)(F)F (stereo in doubt; 25)
Ki [1]: 370 nM
Ki [3]: 0.6 nM

C[C@]12CC[C@H]3[C@@H](CNC4=C(Cl)C(=O)CC[C@@]43C)[C@@H]1CC[C@@H]2C(=O)Nc1cc(C(F)(F)F)ccc1C(F)(F)F (stereo in doubt; 27)
Ki [1]: 160 nM
IC50 [2]: < 0.1 nM
Ki [3]: 0.2 nM

CC(C)(C)NC(=O)[C@H]1CC[C@H]2[C@@H]3CC=C4C=C(C(=O)O)CC[C@]4(C)[C@H]3CC[C@]12C [EPRISTERIDE]
Ki [1]: 160 nM
IC50 [10]: 1600 nM

CC(C)(C)NC(=O)[C@H]1CC[C@H]2[C@@H]3CC[C@H]4NC(=O)C=C[C@]4(C)[C@H]3CC[C@]12C [FINASTERIDE]
Ki [1]: 11000 nM
IC50 [6]: 0.28 nM
Ki [9]: 6.8 nM
Ki [7]: 150 nM
half-life [8]: 4.2 h
